The entries come from a sample that favours hits as a whole.
CHOP inhibitor = inhibitors of CHOP promoter induction, primary screen, cell-based, unfolded protein response, luciferase reporter | CHO-K1 CHOP-promoter luciferase, tunicamycin-induced, 15-18 h | inhibition, % at 10 µM | 220,000 tested, 3.8% active | AID 2732, 2010;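 active = compounds that reduced the stress-induced luciferase reporter signal by more than about 70% of percent inhibition, limit read from the data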
GAA850 FXN act = FXN promoter activators, primary screen, cell-based, luciferase luminescence, HEK293 lucGAA850. activation, % at 6 µM. HEK293 lucGAA850 FXN promoter luciferase reporter, 24 h; percent of 10 µM SAHA response. 360,000 tested, 0.56% active;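 active = activation above the average of all compounds screened plus 3 SD, cutoff fixed separately per campaign, cut at about 7.5% in these data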
UPR XBP1 act = activators of adaptive XBP1 UPR arm, primary screen, cell-based, CHO-XBP1 luciferase reporter, luminescence, uHTS; AID 463104, 2010; 330,000 tested, 0.33% active; activation, % at 20 µM; IRE1-XBP1 UPR activation; percent of tunicamycin response, DMSO as zero;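 active = versus positive control, 20 µM dose yields 30% or more activation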
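Material: IRE1-XBP1 luciferase reporter CHO line / Quantity: one thousand reporter cells per well / Buffer or medium: F12 with 10% serum / Compound: 20 µM single concentration, DMSO 1% / Times: 6 h treatment, 37 °C / Detection: Steady-Glo luciferase glow luminescence, 10 min after reagent addition / Benchmarks: tunicamycin high, DMSO low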
CHOP UPR activ = activators of apoptotic CHOP UPR arm, primary screen, cell-based, CHO-CHOP luciferase reporter, luminescence, uHTS; UPR activation; percent of tunicamycin response over DMSO baseline; activation, % at 10 µM; 330,000 tested, 0.34% active;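 active = at 10 µM dose, activation of 40% or more, normalized to positive control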
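assay system = CHO CHOP reporter cells | amount = 500 CHO-CHOP cells per well | buffer or medium = F12 with 10% FBS | incubation = 16-18 h cell attachment, then 6 h compound exposure, 37 °C | detection = luminescence read with Steady-Glo | read-out = percent activation relative to tunicamycin control | controls = tunicamycin high control, DMSO low control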
Hits are given with their value; – = inactive; · = no result shown.

SMILES	CHOP inhibitor	GAA850 FXN act	UPR XBP1 act	CHOP UPR activ
CCOC(=O)c1cc(-c2ccccc2)n(CC(=O)Nc2cccc(OC)c2)c1C	–	–	–	–
CCOc1ccc(C2Nc3ccc4ccccc4c3-c3c2c(=O)oc2ccccc32)cc1 (centres undefined)	81.0	–	–	–
COc1cccc(C(CC(=O)Nc2cccc3ccccc23)NC(=O)c2ccccc2)c1 (centres undefined)	84	–	–	–
Cc1ccc(-c2nc(CSCC(=O)N3CCN(c4ccccn4)CC3)c(C)o2)cc1	78.4	–	–	–
CN(C(=O)c1cc2nc(-c3ccco3)cc(C(F)(F)F)n2n1)C1CCCCC1	92.8	–	–	–
Cc1ccc(S(=O)(=O)N(CC(=O)Nc2ccc(Cl)c([N+](=O)[O-])c2)C2CCCCC2)cc1	73	–	–	–
O=C(Nc1cccc(-c2nc3cccnc3s2)c1)c1ccc(Cl)nc1	81	–	–	–
CCOc1ccc2nc(NCCNC(=O)C(C)C)c(C)cc2c1	70.6	–	–	–
COc1cc(/C=C2/CCCC(C(=O)C(F)(F)F)=C2O)ccc1O	–	–	–	–
COc1ccc(Cn2c(O)c(C=Nc3ccccc3)c3ccccc3c2=O)cc1	–	–	–	–
Cc1nc(SCC(C)C)[nH]c(=O)c1Cc1ccccc1	83	–	–	–
C=CCn1c(COc2cccc(C)c2C)nnc1SCC(=O)N1CCN(c2ccccc2)CC1	70.6	–	–	–
COc1ccc(C(=O)N2CCC2(C)C(=O)NC(C)C)c(OC)c1 (centres undefined)	·	–	·	·
CCCCOC(=O)c1ccc(NC(C)=O)cc1	–	–	–	–
CCOC(=O)c1ccccc1NC(=O)c1n[nH]c(=O)c2ccccc12	93	–	–	–
O=C(Cn1nnc(-c2ccc(CN3CCOCC3)cc2)n1)N(c1ccccc1)c1ccccc1	–	–	–	–
O=c1oc2cc(OCc3ccc([N+](=O)[O-])cc3)ccc2c2c1CCCC2	77	–	–	–
CCn1c(C)cc(/C=C2/NC(=O)N(Cc3ccccc3F)C2=O)c1C	–	–	–	–
Cc1cc(C2=NNC(=NC3CC3)SC2)c(C)n1Cc1ccco1	95.5	–	·	·
COc1cc(/C=C(\C#N)c2nc3ccccc3[nH]2)cc(Br)c1OCc1ccccc1	–	–	–	–
CC(C)(C)c1ccc(-c2noc(CCC(=O)NCC3CCCO3)n2)cc1 (centres undefined)	90	–	–	–
Cc1c(C(=O)OC(C)C)sc(N)c1C(=O)OC(C)C	82	–	–	–
C[C@@H]1CN([C@H](C)CO)C(=O)CCCn2nncc2CO[C@@H]1CN(C)C(=O)NC1CCCCC1	·	–	·	·
O=C1NC(=Nc2ccc(Cl)cc2)/C(=C/c2ccco2)S1	–	–	–	–
CC(C)Nc1nc(NCc2ccccc2)c2sccc2n1	·	–	·	·
SMILES	CHOP inhibitor	GAA850 FXN act	UPR XBP1 act	CHOP UPR activ
OC(c1ccccc1)(c1nc(-c2cccc3cccnc23)cs1)C(F)(F)F (centres undefined)	·	–	·	·
COc1ccc(-c2[nH]ncc2N=Nc2ccccc2)cc1	73	–	–	–
O=C(NCc1cccc(C(F)(F)F)c1)c1ccc2sc([C@H]3C[C@H](O)[C@@H](CO)O3)nc2c1	·	–	·	·
CC(=O)Nc1cc(-c2cccnc2)cn2c(-c3cccc(C(F)(F)F)c3)cnc12	·	–	·	·
COc1ccc(/C=C/C(=O)Oc2ccc(C)c(C)c2)cc1OC	–	–	–	–
Cc1ccc(Nc2nc(=O)c3cc([N+](=O)[O-])ccc3s2)cc1	93	–	–	–
O=C(COc1c(Br)cc(Br)c2cccnc12)N1CCCCC1	–	–	–	–
O=C(CCn1c(=S)[nH]c2cc3c(cc2c1=O)OCO3)NCCc1ccccc1Cl	·	–	·	·
CCOC(=O)C(=O)N(C)c1c(CC)nc2c(OCCC3CCCCC3)cccn12	·	–	·	·
COc1ccc(NC(=O)C2Cc3c(-c4ccc5c(c4)OCO5)ccnc3O2)cc1 (centres undefined)	·	–	·	·
C=CCn1c(C)cc(C2=NNC(=NC(C)(C)C)SC2)c1C	–	–	–	–
CC1ON=C(c2ccccn2)N(Cc2ccc(S(C)(=O)=O)cc2)C1=O (centres undefined)	·	–	·	·
COc1cccc(OC)c1OCCCCCCN1CCN(C)CC1	·	–	–	–
O=C(COc1ccc(Cl)cc1Cl)N/N=C/CCc1ccccc1	75.2	–	–	–
CCCCCC(=O)N/N=C/c1ccc([N+](=O)[O-])o1	–	–	–	–
Cc1ccc(NC(=O)/C=C/c2cccc(C(F)(F)F)c2)cc1	–	–	–	–
Cc1ccc2nc(-c3ccc(NC(=S)NC(=O)CC(C)C)cc3)sc2c1	96.1	–	–	–
CN1/C(=C\C=C(/C#N)C(=O)Nc2ccc(Cl)cc2)C(C)(C)c2ccccc21	75	–	–	–
Cc1n[nH]c(C)c1CCc1nc2c3ccccc3nc(SCC(N)=O)n2n1	–	–	·	·
Cc1ccc2nc(SCc3ccc([N+](=O)[O-])cc3)nc(C)c2c1	75	–	–	–
COC(=O)c1cc2sccc2n1CC(=O)Nc1ccc(OC)c(OC)c1OC	–	–	–	–
O=C(NCc1ccco1)c1cccc2c(-c3ccc(F)c(F)c3)coc12	·	–	·	·
O=C(Nc1cccc(-c2nc3ccccc3o2)c1)c1ccc(N2C(=O)C3C4C=CC(C4)C3C2=O)cc1 (centres undefined)	71	–	–	–
Cn1ccnc1Sc1cc(NCCCO)c([N+](=O)[O-])c2nonc12	96	–	–	–
NC(c1csc(NC(=O)Nc2ccc(OC(F)(F)F)cc2)n1)C1CCCCC1 (centres undefined)	·	–	·	·
SMILES	CHOP inhibitor	GAA850 FXN act	UPR XBP1 act	CHOP UPR activ
C=CCNc1nc2c(c(=O)[nH]c(=O)n2C)n1CCCCC	71	–	–	–
CCOc1ccc(-c2nc(CSCC(=O)NC3CCCc4ccccc43)c(C)o2)cc1 (centres undefined)	86.8	–	–	–
Cc1ccc(NC(=O)C(=O)NCc2ccc(/C=C(/C#N)C(=O)NCc3cccnc3)o2)cc1	–	–	–	–
CC(C)Oc1cc(NC(=O)CSCC(=O)Nc2cccc(C(F)(F)F)c2)c(Cl)cc1Cl	100	–	–	–
CCn1cc(Cl)c(C(=O)N2N=C3/C(=C/c4cccs4)CCCC3C2c2cccs2)n1 (centres undefined)	83	–	–	–
CC1(C)CC2CC(C)(CN2C(=O)COc2cccc3ccccc23)C1 (centres undefined)	91	–	–	–
c1ccc(Cn2nc(-c3ccccc3)nc2-c2ccccc2)cc1	–	–	–	–
CC1CCc2ccc(F)cc2N1S(=O)(=O)c1cccs1 (centres undefined)	83	–	–	–
CN1CCC(=C2c3ccccc3C(O)c3ccccc32)CC1 (centres undefined)	–	–	–	–

Assay outcomes: PubChem BioAssay, several laboratories
